The nature of data set [1]: folding enthalpy; higher = less favourable; fluorescence melt of hairpins on a sequencing array, two-state fit. As to conditions: sodium 0.088 M. The essentials: (§1)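 Folding enthalpy and melting temperature were estimated with bootstrapped two-state fits and combined across four replicates by inverse-variance weighting, with fitted temperatures raised by 9.35 °C to match UV melts. The data were Cy3 fluorescence of library hairpins, with annealed Cy3 and quencher oligos, on a sequenced MiSeq flow cell in 50 mM Na-HEPES pH 8.0, 25 mM NaCl, imaged in 2.5 °C steps up to 60 °C and normalised to pre-quench Cy3 and control constructs.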

Data set [2] in a line: melting temperature; fluorescence melt of hairpins on a sequencing array, two-state fit, raised by 9.35 °C to match UV melts. As to conditions: sodium 0.088 M. The essentials: as §1

For the sequence GTCGAAGCGAAAGCTGAC (((..(((....)))))), the folding enthalpy in data set [1] is -14.8 kcal/mol. For the same sequence, the Tm in data set [2] was 46.5 °C.

For the sequence GGATCCGGAAACGGGTCC (((.(((....))).))), the folding enthalpy in data set [1] is -43.7 kcal/mol. The Tm in data set [2] was 59.4 °C.

In the case of GATCTAACTATAGATC ((((((....)))))), the folding enthalpy in data set [1] was -29.3 kcal/mol. For the same sequence, the Tm in data set [2] amounted to 37.5 °C.

For GTATTCGGAAACGGATAC ((((.((....)).)))), the folding enthalpy in data set [1] was -33.2 kcal/mol. For the same sequence, the Tm in data set [2] came out at 45.1 °C.

For GCGAACCCGAAAGGGCGC (((..(((....)))))), in data set [1], the folding enthalpy was -21.4 kcal/mol. Also, the Tm in data set [2] stood at 55.5 °C.

Turning to GTCCACGAAAGTGTGGAC ((((((....)))..))), the folding enthalpy in data set [1] was -27.1 kcal/mol. Moreover, the Tm in data set [2] is 55.8 °C.

Turning to GAATACCGAAAGGTTTC (((.(((....)))))), in data set [1], the folding enthalpy was -16.5 kcal/mol. The Tm in data set [2] came out at 39.2 °C.

Consider GTACGCCGAAAGGCATAC (((.(((....))).))), for which, in data set [1], the folding enthalpy was -16.4 kcal/mol. Moreover, the Tm in data set [2] is 44.7 °C.

As to GATCAAGTATTTGATC ((((((....)))))), the folding enthalpy in data set [1] was -37.8 kcal/mol. The Tm in data set [2] was 50.3 °C.

As to GGCACAGGAAACTGCGCC (((.(((....))).))), the folding enthalpy in data set [1] was -50.8 kcal/mol. The Tm in data set [2] was determined as 55.8 °C.

In the case of CGTCTTCGGAAACGAACG (((..(((....)))))), the folding enthalpy in data set [1] was -11.3 kcal/mol. The Tm in data set [2] stood at 29.8 °C.

Regarding GATCGGGAATCCGATC ((((((....)))))), the folding enthalpy in data set [1] was -38.6 kcal/mol. In addition, in data set [2], the Tm turned out to be 64.8 °C.

Take GACATAGGAAACTATGTC (((((((....))))))): in data set [1], the folding enthalpy is -35.6 kcal/mol. The Tm in data set [2] was found to be 53.5 °C.

As for GTATGTGCGAAAGCATAC (((..(((....)))))), the folding enthalpy in data set [1] is -11.7 kcal/mol. Also, the Tm in data set [2] was found to be 35 °C.

Take GTAAGGGAAACCTTAC ((((((....)))))): in data set [1], the folding enthalpy is -26.2 kcal/mol. Moreover, in data set [2], the Tm was 48 °C.

Regarding GCTTGCGAAAGCATAAGC ((((((....)))..))), in data set [1], the folding enthalpy was -19.4 kcal/mol. For the same sequence, the Tm in data set [2] worked out at 47.9 °C.

Regarding GCGCCCGAAAGGGTACGC ((((((....)))..))), the folding enthalpy in data set [1] is -27.4 kcal/mol. In addition, in data set [2], the Tm stood at 55.1 °C.

Regarding GCTCCAGGAAACCGGAGC (((((.(....).))))), in data set [1], the folding enthalpy was -40.5 kcal/mol. Also, in data set [2], the Tm was 54.3 °C.

In the case of GATCGCCCGTGCGATC ((((((....)))))), the folding enthalpy in data set [1] was -33.7 kcal/mol. In addition, the Tm in data set [2] came to 64 °C.

For the sequence CGACAACGGAAACGTTCG (((..(((....)))))), in data set [1], the folding enthalpy is -14.3 kcal/mol. In addition, the Tm in data set [2] was found to be 35.9 °C.

CGCACCGGAAACGGAGCG (((.(((....))).))): the folding enthalpy in data set [1] is -37.2 kcal/mol. Moreover, the Tm in data set [2] came out at 60.9 °C.

On to GCAGCTCGAAAGAGTTGC (((.(((....))).))), for which, in data set [1], the folding enthalpy is -44.2 kcal/mol. Moreover, in data set [2], the Tm was 59.6 °C.

With CGCTCGGAAACGAGGCG ((((((....))).))), in data set [1], the folding enthalpy was -30.6 kcal/mol. Further, the Tm in data set [2] came to 53.2 °C.

Take GGCTCCGAAAGGAAGGCC ((((((....)))..))): the folding enthalpy in data set [1] was -29.7 kcal/mol. The Tm in data set [2] is 52.6 °C.

On to GCTAATGAAAATTAGC ((((((....)))))), for which the folding enthalpy in data set [1] is -31.7 kcal/mol. The Tm in data set [2] amounted to 50 °C.

Regarding GGGAACGAAAGTTCACCC ((((((....)))..))), the folding enthalpy in data set [1] was -20.7 kcal/mol. The Tm in data set [2] was found to be 51.6 °C.

Regarding GGACGGCGAAAGCCATCC (((.(((....))).))), in data set [1], the folding enthalpy was -23.7 kcal/mol. Also, the Tm in data set [2] was 50 °C.

As to GAAACTGGAAACAGCTTC (((.(((....))).))), in data set [1], the folding enthalpy was -31.1 kcal/mol. In addition, in data set [2], the Tm was 32.5 °C.

As to GAGTCGGGAAACCGACCC (.(((((....))))).), the folding enthalpy in data set [1] was -10.8 kcal/mol. Moreover, the Tm in data set [2] is 42 °C.

Regarding GCTGTCGAAAGACATAGC ((((((....)))..))), the folding enthalpy in data set [1] is -16.4 kcal/mol. The Tm in data set [2] stood at 45.1 °C.

For GTGCACGAAAGTGGTCAC ((((((....)))..))), the folding enthalpy in data set [1] is -15.9 kcal/mol. Further, the Tm in data set [2] was determined as 40.2 °C.

In the case of GCTGGTCGAAAGACAGC (((.(((....)))))), the folding enthalpy in data set [1] is -27.3 kcal/mol. In addition, the Tm in data set [2] came to 54.7 °C.

Consider GCGCTCGAAAGAGTACGC ((((((....)))..))), for which the folding enthalpy in data set [1] was -25.6 kcal/mol. Besides, the Tm in data set [2] turned out to be 50 °C.

On to GCTTTTGGAAACAAAGGC ((.((((....)))).)), for which the folding enthalpy in data set [1] was -28.9 kcal/mol. In data set [2], the Tm is 43 °C.

Regarding GCATAGCCGAAAGGCTGC (((..(((....)))))), the folding enthalpy in data set [1] was -12.6 kcal/mol. Moreover, the Tm in data set [2] was determined as 49.3 °C.

For GGGATGGAAACATCCC ((((((....)))))), the folding enthalpy in data set [1] is -41.4 kcal/mol. Moreover, the Tm in data set [2] stood at 60.7 °C.

For the sequence GCGTCCAAACGC ((((....)))), in data set [1], the folding enthalpy is -18.8 kcal/mol. Moreover, the Tm in data set [2] was found to be 51.4 °C.

Source of the values: the array DNA melting data of Ke et al. (doi:10.1101/2024.01.08.574731).
